Molecules are shown by their SMILES. ≈ marks a conversion by molar mass, not a printed value.

The species entered for one data set is Homo sapiens. Put plainly: Selectivity index, ratio of IC50 for human A431 cells harboring wild type EGFR to IC50 for human NCI-H1975 cells harboring EGFR L858R/T790M double mutant. A digest of the protocol:
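Cell growth inhibition measured by sulforhodamine B colorimetric assay in H1975 (EGFR L858R/T790M) and A431 (overexpressed wild-type EGFR) cells; IC50 values are means ± SD of at least three independent determinations. Selectivity is taken as the A431:H1975 IC50 ratio.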

Data set [1] is described as follows: Aqueous solubility in pH 7.4 PBS buffer by UV-Visible spectrophotometric method. The data set is classed as physicochemical. A digest of the protocol:
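Solubility determined in 0.1 M PBS, pH 7.4, by UV-visible spectrophotometry.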

Data set [2] has as its target Epidermal growth factor receptor (Homo sapiens, UniProt P00533). The experiment in a line: Inhibition of wild type EGFR phosphorylation in EGF-stimulated human A431 cells up to 1000 nM by Western blot method. A digest of the protocol:
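A431 cells lysed in Tris-HCl pH 6.8 buffer with DTT, SDS and glycerol; equal protein amounts resolved on 8% SDS-PAGE, transferred to nitrocellulose and probed for p-EGFR (Y1068), total EGFR, p-AKT (Ser473), total AKT and GAPDH.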

Data set [3] can be described thus: Apparent permeability from apical to basolateral side in MDCK2 cells at 2 uM after 2.5 hrs by LC-MS/MS method. To be noted: dog, MDCK. The data set is classed as ADME, cell-based, Canis lupus familiaris, MDCK-II.
The target of another data set is T1, Cytochrome P450 1A2 (Homo sapiens, UniProt P05177).
T1 sequence (P05177 whole entry): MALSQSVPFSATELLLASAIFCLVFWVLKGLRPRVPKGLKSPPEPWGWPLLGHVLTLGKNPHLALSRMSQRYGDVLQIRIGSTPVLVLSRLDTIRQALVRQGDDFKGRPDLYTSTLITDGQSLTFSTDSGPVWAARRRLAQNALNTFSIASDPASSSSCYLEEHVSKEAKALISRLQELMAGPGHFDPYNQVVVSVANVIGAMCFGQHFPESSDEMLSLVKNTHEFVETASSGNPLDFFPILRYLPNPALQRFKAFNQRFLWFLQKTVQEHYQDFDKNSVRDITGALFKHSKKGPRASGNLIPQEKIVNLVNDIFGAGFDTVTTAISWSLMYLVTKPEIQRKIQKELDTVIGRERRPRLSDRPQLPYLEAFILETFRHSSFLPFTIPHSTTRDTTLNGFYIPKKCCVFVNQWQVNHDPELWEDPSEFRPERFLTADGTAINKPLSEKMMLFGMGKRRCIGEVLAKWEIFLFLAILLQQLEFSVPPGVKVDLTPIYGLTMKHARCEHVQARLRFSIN
The experiment in a line: Inhibition of human CYP1A2 (unknown origin). In kind it is ADME.

The next data set addresses Cytochrome P450 2D6 (Homo sapiens, UniProt P10635). The experiment in a line: Inhibition of human CYP2D6 (unknown origin). In kind it is ADME.
Another data set concerns the target Cytochrome P450 3A4 (Homo sapiens, UniProt P08684). Put plainly: Inhibition of human CYP3A4 (unknown origin). The data set is classed as ADME.
A short description of data set [4]: Half life in ICR mouse at 10 mg/kg, po by LC-MS/MS analysis. In kind it is ADME, organism-based. To be noted: in vivo.

Chain of Epidermal growth factor receptor (P00533 whole entry): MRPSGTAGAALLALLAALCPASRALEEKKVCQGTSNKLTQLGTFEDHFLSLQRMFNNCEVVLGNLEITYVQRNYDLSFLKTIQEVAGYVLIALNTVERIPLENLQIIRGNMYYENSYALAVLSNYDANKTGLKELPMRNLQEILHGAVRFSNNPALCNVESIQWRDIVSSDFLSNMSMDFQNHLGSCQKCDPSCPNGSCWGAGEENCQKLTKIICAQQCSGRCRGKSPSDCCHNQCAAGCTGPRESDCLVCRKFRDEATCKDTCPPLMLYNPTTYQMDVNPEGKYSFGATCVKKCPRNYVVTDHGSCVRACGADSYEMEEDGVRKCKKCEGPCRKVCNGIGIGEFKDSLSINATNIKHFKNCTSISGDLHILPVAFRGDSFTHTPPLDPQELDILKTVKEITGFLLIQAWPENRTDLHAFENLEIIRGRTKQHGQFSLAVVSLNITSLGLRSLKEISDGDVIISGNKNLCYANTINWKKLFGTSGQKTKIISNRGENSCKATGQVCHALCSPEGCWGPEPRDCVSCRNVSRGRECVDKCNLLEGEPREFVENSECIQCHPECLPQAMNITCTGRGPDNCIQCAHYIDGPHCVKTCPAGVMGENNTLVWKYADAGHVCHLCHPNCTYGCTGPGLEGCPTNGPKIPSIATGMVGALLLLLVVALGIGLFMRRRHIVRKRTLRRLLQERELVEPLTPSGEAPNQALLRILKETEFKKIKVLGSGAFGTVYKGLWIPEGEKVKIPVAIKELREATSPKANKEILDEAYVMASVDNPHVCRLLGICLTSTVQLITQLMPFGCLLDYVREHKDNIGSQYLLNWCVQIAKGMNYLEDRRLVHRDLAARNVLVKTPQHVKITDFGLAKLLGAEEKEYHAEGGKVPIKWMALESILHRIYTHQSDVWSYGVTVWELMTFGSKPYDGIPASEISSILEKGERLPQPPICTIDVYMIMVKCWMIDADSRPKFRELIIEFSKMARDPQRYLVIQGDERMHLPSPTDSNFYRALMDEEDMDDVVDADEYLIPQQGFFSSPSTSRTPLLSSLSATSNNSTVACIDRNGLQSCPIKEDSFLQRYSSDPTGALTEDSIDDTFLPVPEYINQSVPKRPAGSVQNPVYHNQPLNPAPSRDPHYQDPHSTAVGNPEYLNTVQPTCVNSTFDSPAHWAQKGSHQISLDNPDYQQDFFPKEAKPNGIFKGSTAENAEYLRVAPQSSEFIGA
Chain of Cytochrome P450 3A4 (P08684 whole entry): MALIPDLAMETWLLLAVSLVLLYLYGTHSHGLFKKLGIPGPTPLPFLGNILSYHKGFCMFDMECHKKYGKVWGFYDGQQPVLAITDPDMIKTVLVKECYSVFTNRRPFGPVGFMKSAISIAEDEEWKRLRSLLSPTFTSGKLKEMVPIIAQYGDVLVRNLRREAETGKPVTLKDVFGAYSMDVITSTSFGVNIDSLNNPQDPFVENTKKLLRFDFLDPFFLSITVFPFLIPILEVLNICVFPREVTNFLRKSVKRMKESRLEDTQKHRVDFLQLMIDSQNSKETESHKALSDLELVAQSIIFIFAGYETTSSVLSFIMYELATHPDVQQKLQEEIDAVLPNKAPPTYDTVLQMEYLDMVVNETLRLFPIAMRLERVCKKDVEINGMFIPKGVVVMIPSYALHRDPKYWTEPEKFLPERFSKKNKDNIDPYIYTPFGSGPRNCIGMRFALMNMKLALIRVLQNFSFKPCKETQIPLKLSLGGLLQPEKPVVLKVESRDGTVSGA
Chain of Cytochrome P450 2D6 (P10635 whole entry): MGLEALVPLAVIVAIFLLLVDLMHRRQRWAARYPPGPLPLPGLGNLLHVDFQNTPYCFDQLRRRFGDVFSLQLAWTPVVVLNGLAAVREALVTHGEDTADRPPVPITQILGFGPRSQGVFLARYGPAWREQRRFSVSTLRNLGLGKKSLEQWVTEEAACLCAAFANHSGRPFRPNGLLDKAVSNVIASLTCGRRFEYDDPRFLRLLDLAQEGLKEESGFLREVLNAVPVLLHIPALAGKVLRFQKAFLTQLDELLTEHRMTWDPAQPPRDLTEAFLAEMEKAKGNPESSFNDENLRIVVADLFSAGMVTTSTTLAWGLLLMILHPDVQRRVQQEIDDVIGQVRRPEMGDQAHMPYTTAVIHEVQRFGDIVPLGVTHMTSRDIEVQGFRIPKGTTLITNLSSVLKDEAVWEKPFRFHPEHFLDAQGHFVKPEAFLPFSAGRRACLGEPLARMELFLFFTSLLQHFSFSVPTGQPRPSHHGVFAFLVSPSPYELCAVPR

`C=CC(=O)Nc1cccc(-n2c(=O)n(C(C)C)c(=O)c3cnc(Nc4ccc(N5CCN(C)CC5)cc4OC)nc32)c1`: in the data set listed under Homo sapiens, the Ratio IC50 is 36. In addition, the concentration in solution in data set [1] (solubility) came to 262 µg/mL (≈ 459 µM). For the same molecule, in data set [2], the “inhibition (INH)” value is given as “Not Active”. For the same molecule, the apparent permeability from apical to basolateral (Papp A→B) – broadly, how fast a substance crosses the layer from the apical side – at 2.5 h, 2 µM in data set [3] is 1.5 ×10⁻⁶ cm/s. The IC50 (commonly the midpoint of a concentration-inhibition curve) on Cytochrome P450 1A2 was more than 50 µM; on Cytochrome P450 2D6, more than 50 µM; against Cytochrome P450 3A4 it was 23.9 µM. Further, in data set [4], the half-life (in general, the time needed for the level to fall by half in the phase considered) is 1.1 h.

Values taken from ChEMBL document CHEMBL4118273, “Design, Synthesis, and Biological Evaluation of Pyrimido[4,5- d]pyrimidine-2,4(1 H,3 H)-diones as Potent and Selective Epidermal Growth Factor Receptor (EGFR) Inhibitors against L858R/T790M Resistance Mutation” (J Med Chem, 2018).
